Assay results published in ChEMBL document CHEMBL4689842, “EUbOPEN Chemogenomics Library wave 1” (2021).

Test system: U2OS
Assay: Multiplex assay against U2OS
Assay type: toxicity, cell-based
Settings: human
Outline: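 On a CQ1 microscope at 37°C and 5% CO2, live cells were imaged after compound addition. They had been stained at seeding with Hoechst33342, BioTracker Green Microtubule Cytoskeleton Dye, MitoTracker Red and Annexin V Alexa Fluor 680. CellPathfinder machine-learning gating assigned cells to Hoechst high-intensity objects or normal cells, normal cells to healthy, pyknosed or fragmented nuclei, and pyknosed cells to mitotic or apoptotic. Tubulin, mitochondrial-mass and membrane-permeability phenotypes are per cents of healthy-nucleus cells.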

[1] = 12 h, 1 µM, compound concentration 1 uM, replicate 1
[2] = 12 h, 1 µM, compound concentration 1 uM, replicate 2
[3] = 12 h, 10 µM, compound concentration 10 uM, replicate 1
[4] = 12 h, 10 µM, compound concentration 10 uM, replicate 2
[5] = 24 h, 1 µM, compound concentration 1 uM, replicate 1
[6] = 24 h, 1 µM, compound concentration 1 uM, replicate 2
[7] = 24 h, 10 µM, compound concentration 10 uM, replicate 1
[8] = 24 h, 10 µM, compound concentration 10 uM, replicate 2
[9] = 48 h, 1 µM, compound concentration 1 uM, replicate 1
[10] = 48 h, 1 µM, compound concentration 1 uM, replicate 2
[11] = 48 h, 10 µM, compound concentration 10 uM, replicate 1
[12] = 48 h, 10 µM, compound concentration 10 uM, replicate 2

Q: With `CN1CCN(Cc2ccc(Nc3ncc(Cl)c(Nc4ccccc4S(=O)(=O)N(C)C)n3)cc2)CC1` [DUBERMATINIB] as the molecule, how does the “Population Apoptotic (%)” value [1] read?
A: The value was 73%.

Q: What about the “Population Fragmented Nuclei (%)” value [1] of the same molecule?
A: Its value is 20%.

Q: What about the “Population Healthy Nuclei (%)” value [1] of the same molecule?
A: Its value is 51%.

Q: What about the “Population Hoechst High Intensity Objects (%)” value [1] of the same molecule?
A: Its value is 11%.

Q: What about the “Population Membrane Permeable-Phenotype (%)” value [1] of the same molecule?
A: Its value is 6%.

Q: What about the “Population Mitochondria Different-Phenotype (%)” value [1] of the same molecule?
A: The value was 9%.

Q: What about the “Population Mitotic Cells (%)” value [1] of the same molecule?
A: The value was 26%.

Q: What about the “Population Normal (%)” value [1] of the same molecule?
A: Its value is 88%.

Q: And the “Population Pyknosed Nuclei (%)” value [1]?
A: Its value is 27%.

Q: What about the “Population Tubulin-Different-Phenotype (%)” value [1] of the same molecule?
A: The value was 6%.

Q: And the “Total Cell Count” value [1]?
A: Its value is 172.

Q: And the “Population Apoptotic (%)” value [2]?
A: Its value is 100%.

Q: And the “Population Fragmented Nuclei (%)” value [2]?
A: Its value is 13%.

Q: And the “Population Healthy Nuclei (%)” value [2]?
A: Its value is 83%.

Q: What about the “Population Hoechst High Intensity Objects (%)” value [2] of the same molecule?
A: Its value is 10%.

Q: What about the “Population Membrane Permeable-Phenotype (%)” value [2] of the same molecule?
A: The value was 4%.

Q: What about the “Population Mitochondria Different-Phenotype (%)” value [2] of the same molecule?
A: Its value is 16%.

Q: What about the “Population Mitotic Cells (%)” value [2] of the same molecule?
A: The value was 0%.

Q: And the “Population Normal (%)” value [2]?
A: Its value is 89%.

Q: And the “Population Pyknosed Nuclei (%)” value [2]?
A: Its value is 2%.

Q: What about the “Population Tubulin-Different-Phenotype (%)” value [2] of the same molecule?
A: Its value is 11%.

Q: And the “Total Cell Count” value [2]?
A: The value was 65.

Q: And the “Population Apoptotic (%)” value [3]?
A: Its value is 78%.

Q: And the “Population Fragmented Nuclei (%)” value [3]?
A: The value was 25%.

Q: What about the “Population Healthy Nuclei (%)” value [3] of the same molecule?
A: Its value is 44%.

Q: And the “Population Hoechst High Intensity Objects (%)” value [3]?
A: The value was 12%.

Q: And the “Population Membrane Permeable-Phenotype (%)” value [3]?
A: The value was 9%.

Q: And the “Population Mitochondria Different-Phenotype (%)” value [3]?
A: Its value is 40%.

Q: And the “Population Mitotic Cells (%)” value [3]?
A: The value was 21%.

Q: And the “Population Normal (%)” value [3]?
A: Its value is 87%.

Q: What about the “Population Pyknosed Nuclei (%)” value [3] of the same molecule?
A: The value was 29%.

Q: And the “Population Tubulin-Different-Phenotype (%)” value [3]?
A: The value was 28%.

Q: And the “Total Cell Count” value [3]?
A: Its value is 140.

Q: And the “Population Apoptotic (%)” value [4]?
A: Its value is 73%.

Q: And the “Population Fragmented Nuclei (%)” value [4]?
A: The value was 45%.

Q: And the “Population Healthy Nuclei (%)” value [4]?
A: Its value is 31%.

Q: And the “Population Hoechst High Intensity Objects (%)” value [4]?
A: Its value is 9%.

Q: And the “Population Membrane Permeable-Phenotype (%)” value [4]?
A: Its value is 28%.

Q: What about the “Population Mitochondria Different-Phenotype (%)” value [4] of the same molecule?
A: Its value is 38%.

Q: And the “Population Mitotic Cells (%)” value [4]?
A: The value was 26%.

Q: What about the “Population Normal (%)” value [4] of the same molecule?
A: Its value is 90%.

Q: And the “Population Pyknosed Nuclei (%)” value [4]?
A: The value was 22%.

Q: What about the “Population Tubulin-Different-Phenotype (%)” value [4] of the same molecule?
A: The value was 42%.

Q: What about the “Total Cell Count” value [4] of the same molecule?
A: Its value is 91.

Q: And the “Population Apoptotic (%)” value [5]?
A: Its value is 88%.

Q: What about the “Population Fragmented Nuclei (%)” value [5] of the same molecule?
A: Its value is 29%.

Q: And the “Population Healthy Nuclei (%)” value [5]?
A: Its value is 45%.

Q: What about the “Population Hoechst High Intensity Objects (%)” value [5] of the same molecule?
A: The value was 10%.

Q: And the “Population Membrane Permeable-Phenotype (%)” value [5]?
A: The value was 11%.

Q: What about the “Population Mitochondria Different-Phenotype (%)” value [5] of the same molecule?
A: The value was 14%.

Q: And the “Population Mitotic Cells (%)” value [5]?
A: Its value is 11%.

Q: And the “Population Normal (%)” value [5]?
A: The value was 90%.

Q: And the “Population Pyknosed Nuclei (%)” value [5]?
A: Its value is 25%.

Q: And the “Population Tubulin-Different-Phenotype (%)” value [5]?
A: Its value is 4%.

Q: What about the “Total Cell Count” value [5] of the same molecule?
A: Its value is 188.

Q: What about the “Population Apoptotic (%)” value [6] of the same molecule?
A: Its value is 0%.

Q: What about the “Population Fragmented Nuclei (%)” value [6] of the same molecule?
A: Its value is 11%.

Q: What about the “Population Healthy Nuclei (%)” value [6] of the same molecule?
A: The value was 83%.

Q: What about the “Population Hoechst High Intensity Objects (%)” value [6] of the same molecule?
A: The value was 6%.

Q: What about the “Population Membrane Permeable-Phenotype (%)” value [6] of the same molecule?
A: Its value is 4%.

Q: And the “Population Mitochondria Different-Phenotype (%)” value [6]?
A: The value was 36%.

Q: And the “Population Mitotic Cells (%)” value [6]?
A: The value was 100%.

Q: What about the “Population Normal (%)” value [6] of the same molecule?
A: Its value is 93%.

Q: And the “Population Pyknosed Nuclei (%)” value [6]?
A: Its value is 4%.

Q: What about the “Population Tubulin-Different-Phenotype (%)” value [6] of the same molecule?
A: The value was 14%.

Q: What about the “Total Cell Count” value [6] of the same molecule?
A: The value was 70.

Q: And the “Population Apoptotic (%)” value [7]?
A: The value was 84%.

Q: And the “Population Fragmented Nuclei (%)” value [7]?
A: The value was 38%.

Q: And the “Population Healthy Nuclei (%)” value [7]?
A: The value was 24%.

Q: What about the “Population Hoechst High Intensity Objects (%)” value [7] of the same molecule?
A: Its value is 19%.

Q: What about the “Population Membrane Permeable-Phenotype (%)” value [7] of the same molecule?
A: The value was 4%.

Q: And the “Population Mitochondria Different-Phenotype (%)” value [7]?
A: The value was 45%.

Q: What about the “Population Mitotic Cells (%)” value [7] of the same molecule?
A: Its value is 15%.

Q: And the “Population Normal (%)” value [7]?
A: The value was 80%.

Q: And the “Population Pyknosed Nuclei (%)” value [7]?
A: Its value is 37%.

Q: What about the “Population Tubulin-Different-Phenotype (%)” value [7] of the same molecule?
A: The value was 22%.

Q: What about the “Total Cell Count” value [7] of the same molecule?
A: Its value is 150.

Q: What about the “Population Apoptotic (%)” value [8] of the same molecule?
A: Its value is 95%.

Q: What about the “Population Fragmented Nuclei (%)” value [8] of the same molecule?
A: The value was 30%.

Q: And the “Population Healthy Nuclei (%)” value [8]?
A: The value was 33%.

Q: And the “Population Hoechst High Intensity Objects (%)” value [8]?
A: The value was 14%.

Q: What about the “Population Membrane Permeable-Phenotype (%)” value [8] of the same molecule?
A: The value was 55%.

Q: What about the “Population Mitochondria Different-Phenotype (%)” value [8] of the same molecule?
A: Its value is 55%.

Q: What about the “Population Mitotic Cells (%)” value [8] of the same molecule?
A: The value was 4%.

Q: What about the “Population Normal (%)” value [8] of the same molecule?
A: Its value is 85%.

Q: What about the “Population Pyknosed Nuclei (%)” value [8] of the same molecule?
A: Its value is 36%.

Q: And the “Population Tubulin-Different-Phenotype (%)” value [8]?
A: The value was 65%.

Q: And the “Total Cell Count” value [8]?
A: The value was 87.

Q: And the “Population Apoptotic (%)” value [9]?
A: Its value is 82%.

Q: And the “Population Fragmented Nuclei (%)” value [9]?
A: Its value is 29%.

Q: And the “Population Healthy Nuclei (%)” value [9]?
A: Its value is 44%.

Q: What about the “Population Hoechst High Intensity Objects (%)” value [9] of the same molecule?
A: Its value is 8%.

Q: And the “Population Membrane Permeable-Phenotype (%)” value [9]?
A: Its value is 8%.

Q: And the “Population Mitochondria Different-Phenotype (%)” value [9]?
A: The value was 28%.

Q: What about the “Population Mitotic Cells (%)” value [9] of the same molecule?
A: The value was 17%.

Q: What about the “Population Normal (%)” value [9] of the same molecule?
A: The value was 91%.

Q: And the “Population Pyknosed Nuclei (%)” value [9]?
A: Its value is 25%.

Q: What about the “Population Tubulin-Different-Phenotype (%)” value [9] of the same molecule?
A: The value was 11%.

Q: What about the “Total Cell Count” value [9] of the same molecule?
A: The value was 217.

Q: And the “Population Apoptotic (%)” value [10]?
A: The value was 100%.

Q: And the “Population Fragmented Nuclei (%)” value [10]?
A: Its value is 16%.

Q: What about the “Population Healthy Nuclei (%)” value [10] of the same molecule?
A: Its value is 78%.

Q: What about the “Population Mitochondria Different-Phenotype (%)” value [10] of the same molecule?
A: Its value is 37%.

Q: What about the “Population Mitotic Cells (%)” value [10] of the same molecule?
A: Its value is 0%.

Q: What about the “Population Pyknosed Nuclei (%)” value [10] of the same molecule?
A: Its value is 4%.

Q: What about the “Population Tubulin-Different-Phenotype (%)” value [10] of the same molecule?
A: The value was 17%.

Q: What about the “Total Cell Count” value [10] of the same molecule?
A: The value was 87.

Q: And the “Population Apoptotic (%)” value [11]?
A: The value was 92%.

Q: And the “Population Fragmented Nuclei (%)” value [11]?
A: The value was 40%.

Q: And the “Population Healthy Nuclei (%)” value [11]?
A: The value was 8%.

Q: And the “Population Hoechst High Intensity Objects (%)” value [11]?
A: The value was 30%.

Q: What about the “Population Membrane Permeable-Phenotype (%)” value [11] of the same molecule?
A: The value was 33%.

Q: What about the “Population Mitochondria Different-Phenotype (%)” value [11] of the same molecule?
A: Its value is 50%.

Q: What about the “Population Mitotic Cells (%)” value [11] of the same molecule?
A: Its value is 7%.

Q: And the “Population Normal (%)” value [11]?
A: Its value is 69%.

Q: And the “Population Pyknosed Nuclei (%)” value [11]?
A: Its value is 51%.

Q: What about the “Population Tubulin-Different-Phenotype (%)” value [11] of the same molecule?
A: Its value is 33%.

Q: And the “Total Cell Count” value [11]?
A: The value was 146.

Q: What about the “Population Apoptotic (%)” value [12] of the same molecule?
A: Its value is 85%.

Q: What about the “Population Fragmented Nuclei (%)” value [12] of the same molecule?
A: Its value is 24%.

Q: What about the “Population Healthy Nuclei (%)” value [12] of the same molecule?
A: Its value is 49%.

Q: And the “Population Hoechst High Intensity Objects (%)” value [12]?
A: The value was 20%.

Q: And the “Population Membrane Permeable-Phenotype (%)” value [12]?
A: The value was 80%.

Q: And the “Population Mitochondria Different-Phenotype (%)” value [12]?
A: The value was 84%.

Q: What about the “Population Mitotic Cells (%)” value [12] of the same molecule?
A: Its value is 14%.

Q: And the “Population Normal (%)” value [12]?
A: Its value is 79%.

Q: What about the “Population Pyknosed Nuclei (%)” value [12] of the same molecule?
A: The value was 26%.

Q: And the “Population Tubulin-Different-Phenotype (%)” value [12]?
A: Its value is 76%.

Q: And the “Total Cell Count” value [12]?
A: Its value is 104.
